Results published in ChEMBL document CHEMBL4680068, “Towards a RIOK2 chemical probe: cellular potency improvement of a selective 2-(acylamino)pyridine series” (RSC Med Chem, 2021).
pIC50, pKd: −log10 of the molar value.

How the values were obtained:
[1] = biological target: Serine/threonine-protein kinase RIO2 (Homo sapiens, UniProt Q9BVS4); assay: Displacement of tracer K5 from N-terminal nanoluciferase-tagged RIOK2 (unknown origin) expressed in HEK293 cells measured after 2 hrs by NanoBRET assay; format: cell-based
[2] = biological target: T1, Mitogen-activated protein kinase 8 (Homo sapiens, UniProt P45983); assay: Inhibition of full length recombinant human MAPK8 using ATF2 as substrate incubated for 40 mins in presence of [gamma33P]ATP by radiometric scintillation analysis
How it was run: (§1)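 Eurofins radiometric enzymatic kinase assay run at the Km of ATP for each kinase. Activity was read as incorporation of radiolabelled ATP into a peptide substrate, in a homogeneous format.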

[3] = biological target: T2, Mitogen-activated protein kinase 10 (Homo sapiens, UniProt P53779); assay: Inhibition of full length recombinant human MAPK10 using peptide substrate incubated for 40 mins in presence of [gamma33P]ATP by radiometric scintillation analysis; how it was run: as §1
[4] = biological target: T3, Glycogen synthase kinase-3 alpha (Homo sapiens, UniProt P49840); assay: Inhibition of recombinant human GSK3alpha S449A mutant (2 to end residues) using YRRAAVPPSPSLSR peptide as substrate incubated for 40 mins in presence of [gamma33P]ATP by radiometric scintillation analysis
How it was run: (§2)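 Orthogonal homogeneous enzymatic kinase assay, run by a contract provider. GSK3α activity was read as incorporation of radiolabelled ATP into a peptide substrate. ATP was at its Km.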

[5] = biological target: T4, SNF-related serine/threonine-protein kinase (Homo sapiens, UniProt Q9NRH2); assay: Inhibition of recombinant human SNRK E97G/P116A mutant (1 to 505 residues) using KKLRRTLSFAEPG peptide as substrate incubated for 40 mins in presence of [gamma33P]ATP by radiometric scintillation analysis; how it was run: as §1
T4 sequence (Q9NRH2 whole entry): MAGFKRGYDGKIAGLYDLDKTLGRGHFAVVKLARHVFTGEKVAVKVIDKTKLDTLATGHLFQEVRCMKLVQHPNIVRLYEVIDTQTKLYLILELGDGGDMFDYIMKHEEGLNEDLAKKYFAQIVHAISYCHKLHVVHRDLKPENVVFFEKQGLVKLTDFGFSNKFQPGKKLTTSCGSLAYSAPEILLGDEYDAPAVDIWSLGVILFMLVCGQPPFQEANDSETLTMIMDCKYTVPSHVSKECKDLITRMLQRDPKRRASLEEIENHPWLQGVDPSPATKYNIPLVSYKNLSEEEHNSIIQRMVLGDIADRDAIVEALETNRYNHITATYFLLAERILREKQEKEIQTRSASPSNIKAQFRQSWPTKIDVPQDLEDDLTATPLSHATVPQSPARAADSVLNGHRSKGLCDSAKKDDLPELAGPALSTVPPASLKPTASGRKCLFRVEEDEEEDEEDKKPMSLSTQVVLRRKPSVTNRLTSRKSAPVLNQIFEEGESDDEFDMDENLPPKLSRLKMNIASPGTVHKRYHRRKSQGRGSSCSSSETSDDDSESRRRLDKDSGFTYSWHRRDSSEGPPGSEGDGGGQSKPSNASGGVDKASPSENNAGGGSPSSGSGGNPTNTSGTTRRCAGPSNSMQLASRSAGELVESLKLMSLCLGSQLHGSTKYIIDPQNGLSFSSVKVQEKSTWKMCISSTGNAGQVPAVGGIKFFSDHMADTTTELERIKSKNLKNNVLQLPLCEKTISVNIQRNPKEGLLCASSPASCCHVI

[6] = biological target: T5, Homeodomain-interacting protein kinase 1 (Homo sapiens, UniProt Q86Z02); assay: Inhibition of human HIPK1 (158 to 555 residues) using myelin ba as substrate incubated for 40 mins in presence of [gamma33P]ATP by radiometric scintillation analysis; how it was run: as §1
[7] = biological target: T1, Mitogen-activated protein kinase 8; assay: Binding affinity to full length recombinant human MAPK8 using ATF2 as substrate incubated for 40 mins in presence of [gamma33P]ATP by radiometric scintillation analysis; how it was run: as §1
[8] = biological target: T2, Mitogen-activated protein kinase 10; assay: Binding affinity to full length recombinant human MAPK10 using peptide substrate incubated for 40 mins in presence of [gamma33P]ATP by radiometric scintillation analysis; how it was run: as §1
[9] = biological target: T3, Glycogen synthase kinase-3 alpha; assay: Binding affinity to recombinant human GSK3alpha S449A mutant (2 to end residues) using YRRAAVPPSPSLSR peptide as substrate incubated for 40 mins in presence of [gamma33P]ATP by radiometric scintillation analysis; how it was run: as §2
[10] = biological target: T4, SNF-related serine/threonine-protein kinase; assay: Binding affinity to recombinant human SNRK E97G/P116A mutant (1 to 505 residues) using KKLRRTLSFAEPG peptide as substrate incubated for 40 mins in presence of [gamma33P]ATP by radiometric scintillation analysis; how it was run: as §1
[11] = biological target: T5, Homeodomain-interacting protein kinase 1; assay: Binding affinity to human HIPK1 (158 to 555 residues) using myelin ba as substrate incubated for 40 mins in presence of [gamma33P]ATP by radiometric scintillation analysis; how it was run: as §1

T3 sequence (P49840 whole entry): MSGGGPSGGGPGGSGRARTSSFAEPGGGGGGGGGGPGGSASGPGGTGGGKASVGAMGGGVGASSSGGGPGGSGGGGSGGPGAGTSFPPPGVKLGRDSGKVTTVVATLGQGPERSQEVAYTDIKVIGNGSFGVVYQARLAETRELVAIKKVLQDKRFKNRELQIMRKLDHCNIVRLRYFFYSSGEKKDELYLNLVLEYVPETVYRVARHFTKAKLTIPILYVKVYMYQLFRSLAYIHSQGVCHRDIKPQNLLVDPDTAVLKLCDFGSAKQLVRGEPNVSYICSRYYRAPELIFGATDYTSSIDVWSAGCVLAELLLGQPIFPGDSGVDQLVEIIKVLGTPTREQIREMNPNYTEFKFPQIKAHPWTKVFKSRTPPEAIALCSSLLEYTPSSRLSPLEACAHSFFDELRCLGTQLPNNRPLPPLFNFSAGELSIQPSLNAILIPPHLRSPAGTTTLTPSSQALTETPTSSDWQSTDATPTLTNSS
T1 sequence (P45983 whole entry): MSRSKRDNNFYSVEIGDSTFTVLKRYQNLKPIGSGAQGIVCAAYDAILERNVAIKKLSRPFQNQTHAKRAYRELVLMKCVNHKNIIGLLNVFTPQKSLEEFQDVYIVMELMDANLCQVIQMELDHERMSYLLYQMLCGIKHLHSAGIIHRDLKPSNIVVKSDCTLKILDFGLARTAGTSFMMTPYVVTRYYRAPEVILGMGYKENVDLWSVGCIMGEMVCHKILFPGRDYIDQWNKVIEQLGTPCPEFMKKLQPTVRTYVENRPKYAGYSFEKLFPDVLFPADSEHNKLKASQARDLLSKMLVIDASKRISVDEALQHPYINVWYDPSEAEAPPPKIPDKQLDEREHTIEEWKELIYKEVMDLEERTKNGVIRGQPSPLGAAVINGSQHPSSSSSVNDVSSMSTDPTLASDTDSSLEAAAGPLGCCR
T5 sequence (Q86Z02 whole entry, the tested form may be a part): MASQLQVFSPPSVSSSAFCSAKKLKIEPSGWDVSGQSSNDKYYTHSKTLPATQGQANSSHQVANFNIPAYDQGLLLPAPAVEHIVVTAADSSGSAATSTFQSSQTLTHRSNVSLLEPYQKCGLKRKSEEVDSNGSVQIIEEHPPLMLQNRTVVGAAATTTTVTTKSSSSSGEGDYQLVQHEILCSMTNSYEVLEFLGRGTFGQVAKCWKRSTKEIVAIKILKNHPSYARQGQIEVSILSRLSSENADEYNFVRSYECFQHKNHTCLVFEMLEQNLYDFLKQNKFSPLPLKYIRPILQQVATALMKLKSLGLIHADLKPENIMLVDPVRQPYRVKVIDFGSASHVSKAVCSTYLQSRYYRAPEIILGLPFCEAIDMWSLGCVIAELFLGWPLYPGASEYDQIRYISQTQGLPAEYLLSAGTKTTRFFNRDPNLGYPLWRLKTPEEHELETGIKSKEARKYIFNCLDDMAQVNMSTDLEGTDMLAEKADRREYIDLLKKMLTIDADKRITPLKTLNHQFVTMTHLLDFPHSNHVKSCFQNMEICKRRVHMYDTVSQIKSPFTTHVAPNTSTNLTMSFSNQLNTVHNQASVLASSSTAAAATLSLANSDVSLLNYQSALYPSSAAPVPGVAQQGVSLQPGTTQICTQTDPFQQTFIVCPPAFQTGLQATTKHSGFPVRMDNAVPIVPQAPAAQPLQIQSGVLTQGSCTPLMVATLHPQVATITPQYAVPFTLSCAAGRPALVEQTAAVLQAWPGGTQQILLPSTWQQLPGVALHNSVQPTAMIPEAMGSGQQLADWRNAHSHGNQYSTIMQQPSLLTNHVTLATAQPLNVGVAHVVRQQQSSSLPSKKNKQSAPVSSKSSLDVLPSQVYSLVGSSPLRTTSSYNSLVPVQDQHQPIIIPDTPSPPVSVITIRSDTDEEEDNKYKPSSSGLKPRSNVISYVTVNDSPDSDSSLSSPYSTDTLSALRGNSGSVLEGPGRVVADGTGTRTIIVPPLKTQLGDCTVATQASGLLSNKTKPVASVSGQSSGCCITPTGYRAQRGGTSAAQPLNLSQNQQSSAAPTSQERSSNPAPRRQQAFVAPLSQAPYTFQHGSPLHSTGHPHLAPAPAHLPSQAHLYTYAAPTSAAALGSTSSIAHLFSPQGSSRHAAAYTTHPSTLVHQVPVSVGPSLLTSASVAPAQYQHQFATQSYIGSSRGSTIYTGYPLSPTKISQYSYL
Chain of Serine/threonine-protein kinase RIO2 (Q9BVS4 whole entry): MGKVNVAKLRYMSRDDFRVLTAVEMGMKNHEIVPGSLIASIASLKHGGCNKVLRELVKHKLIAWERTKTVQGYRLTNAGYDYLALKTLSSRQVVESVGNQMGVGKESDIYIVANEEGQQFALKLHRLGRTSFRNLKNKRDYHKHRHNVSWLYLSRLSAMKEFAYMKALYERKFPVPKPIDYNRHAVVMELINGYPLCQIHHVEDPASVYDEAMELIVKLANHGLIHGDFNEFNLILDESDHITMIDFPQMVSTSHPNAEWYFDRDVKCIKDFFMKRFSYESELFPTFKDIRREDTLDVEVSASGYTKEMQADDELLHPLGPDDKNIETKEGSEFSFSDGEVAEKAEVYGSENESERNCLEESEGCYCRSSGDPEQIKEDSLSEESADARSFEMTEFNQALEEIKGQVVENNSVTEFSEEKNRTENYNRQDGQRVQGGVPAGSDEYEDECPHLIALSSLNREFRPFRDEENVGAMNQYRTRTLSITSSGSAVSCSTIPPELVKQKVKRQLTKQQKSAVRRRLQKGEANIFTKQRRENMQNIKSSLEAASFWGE
T2 sequence (P53779 whole entry): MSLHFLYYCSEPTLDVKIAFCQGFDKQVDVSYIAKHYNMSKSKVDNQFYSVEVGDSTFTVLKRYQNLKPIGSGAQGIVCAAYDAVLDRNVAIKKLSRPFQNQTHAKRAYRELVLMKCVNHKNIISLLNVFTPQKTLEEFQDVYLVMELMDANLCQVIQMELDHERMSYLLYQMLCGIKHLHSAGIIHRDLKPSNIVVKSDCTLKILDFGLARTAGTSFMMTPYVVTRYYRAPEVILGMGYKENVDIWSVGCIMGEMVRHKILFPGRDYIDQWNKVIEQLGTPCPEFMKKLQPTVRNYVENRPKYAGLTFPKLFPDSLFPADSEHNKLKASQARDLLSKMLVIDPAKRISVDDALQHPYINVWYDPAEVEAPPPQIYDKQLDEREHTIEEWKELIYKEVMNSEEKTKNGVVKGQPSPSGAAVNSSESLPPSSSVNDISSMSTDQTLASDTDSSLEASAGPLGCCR

pIC50 [1]	Structure (SMILES)	pIC50 [2]	pIC50 [3]	pIC50 [4]	pIC50 [5]	pIC50 [6]	other results
< 4.52	Cc1ccnc(NC(=O)CCc2ccc3ccccc3c2)c1						
4.84	CCc1ccnc(NC(=O)Cc2ccc3ccccc3c2)c1						
5.28	COc1ccnc(NC(=O)[C@@H](C)c2ccc3cc(OC)ccc3c2)c1						
4.55	COc1ccnc(NC(=O)Cc2ccc(C)c(C)c2)c1						
< 4.52	Cc1ccnc(NC(=O)COc2ccc3ccccc3c2)c1						
4.87	O=C(Cc1ccc2ccccc2c1)Nc1cc(Br)ccn1						
5.12	COc1ccc2cc([C@@H](C)C(=O)Nc3cc(C)ccn3)ccc2c1						
5.12	COc1ccnc(NC(=O)Cc2ccc(-c3ccccc3)cc2)c1						

The remaining lines, values behind:

Structure (SMILES)	pIC50 [1]	pIC50 [2]	pIC50 [3]	pIC50 [4]	pIC50 [5]	pIC50 [6]	other results
Cc1ccnc(NC(=O)Cc2ccc3c(c2)OCO3)c1	< 4.52						
COc1ccc2cc([C@H](C)C(=O)Nc3cc(C)ccn3)ccc2c1	5.18	< 5.00	5.29	5.35	< 5.00	< 5.00	
COc1ccnc(NC(=O)Cc2ccc3ccccc3c2)c1	5.28	< 5.00	5.89	5.32	< 5.00	< 5.00	
O=C(Cc1ccc2ccccc2c1)Nc1cc(C(F)(F)F)ccn1	5.12						
COc1ccc2cc(C(C)C(=O)Nc3cc(C)ccn3)ccc2c1 (racemic)	5.28	< 5.00	6.11	5.72	< 5.00	< 5.00	
O=C(Cc1ccc2ccccc2c1)Nc1cc(Cl)ccn1	5.30	< 5.00	6.28	6.07	< 5.00	< 5.00	
Cc1ccnc(NC(=O)Cc2ccc3c(c2)OCCO3)c1	< 4.52						
Cc1ccnc(NC(=O)Cc2ccc3ccccc3c2)c1		< 5.00	5.33	5.28	< 5.00	< 5.00	pKd [7]: 6.66; pKd [8]: 6.47; pKd [9]: 6.06; pKd [10]: 6.05; pKd [11]: 5.96
